Experimental data: ChEMBL document CHEMBL1821586, “Identification and biological activities of new taccalonolide microtubule stabilizers” (J Med Chem, 2011)
The source made the active and inactive calls. No cut-off for these calls is given here.

Legend:
[1] = tested on: HeLa; assay: Cell cycle arrest in human HeLa cells assessed as accumulation of cells at G2/M phase at 12 nM after 18 hrs by flow cytometric analysis; format: functional, cell-based
In short: (§1)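 DNA stained with propidium iodide (Krishan's reagent); DNA content measured by flow cytometry and plotted as PI intensity vs events.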

[2] = Antitumor activity against mouse 16/C cells allografted in mouse B6C3F1 assessed as gross log cell killing at 73.5 mg/kg, iv relative to control; format: functional
[3] = tested on: HeLa; assay: Inhibition of beta tubulin in human HeLa cells assessed asultiple abnormal mitotic spindle formation at 12 nM after 18 hrs by immunofluorescence analysis; format: cell-based
[4] = tested on: HeLa; assay: Induction of interphase microtubule bundling in human HeLa cells at 0.5 uM after 18 hrs by indirect immunofluorescence analysis; format: cell-based
[5] = Antitumor activity against mouse 16/C cells allografted in mouse B6C3F1 assessed as decrease in tumor mass at 73.5 mg/kg, iv; format: functional
In short: (§2)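 Female B6C3F1 mice (mean 19.3 ± 1.0 g) carried bilateral s.c. Mammary 16/C tumor fragments implanted day 0, 5 mice/group. […] All were given IV in 0.2 ml. Tumor mass = L×W²/2, measured 2–3 times weekly. %T/C = treated/control median mass, zeros included, taken when control tumors reach ~700–1200 mg.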

[6] = Antitumor activity against mouse 16/C cells allografted in mouse B6C3F1 assessed as delay in tumor growth at 73.5 mg/kg, iv relative to control; format: functional
In short: (§3)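 Mammary 16/C fragments implanted s.c. bilaterally in female B6C3F1 mice on day 0, 5 mice/group, IV dosing in 0.2 ml. Tumors measured 2–3 times weekly. T-C = median days for treated vs control tumors to reach 1000 mg. Gross log cell kill = (T-C)/3.32×Td, with Td the doubling time from a log-linear fit of control tumor growth.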

[7] = tested on: Mus musculus; assay: Toxicity in B6C3F1 mouse allografted with mouse 16/C cells assessed as mean body weight loss at 73.5 mg/kg, iv (reference value: -2.2%); format: organism-based; set-up: dose 73.5 mg/kg, route intravenous; conditions: in vivo
[8] = tested on: HeLa; assay: Cell cycle arrest in human HeLa cells assessed as accumulation of cells at G2/M phase at 0.32 uM after 18 hrs by flow cytometric analysis; format: functional, cell-based; in short: as §1
[9] = tested on: HeLa; assay: Antiproliferative activity against human HeLa cells after 48 hrs by SRB assay; format: functional, cell-based
In short: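 HeLa cells grown in BME with 10% FBS and 50 µg/ml gentamicin, drug-treated 48 h, proliferation read by SRB assay.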

[10] = tested on: HeLa; assay: Inhibition of beta tubulin in human HeLa cells assessed asultiple abnormal mitotic spindle formation at 0.32 uM after 18 hrs by immunofluorescence analysis; format: cell-based
[11] = tested on: HeLa; assay: Induction of interphase microtubule bundling in human HeLa cells at 0.32 uM after 18 hrs by indirect immunofluorescence; format: cell-based
[12] = tested on: HeLa; assay: Inhibition of beta tubulin in human HeLa cells assessed asultiple abnormal mitotic spindle formation at 13.5 uM after 18 hrs by immunofluorescence analysis; format: cell-based
[13] = tested on: HeLa; assay: Induction of interphase microtubule bundling in human HeLa cells at 13.5 uM after 18 hrs by indirect immunofluorescence; format: cell-based
[14] = tested on: HeLa; assay: Cell cycle arrest in human HeLa cells assessed as accumulation of cells at G2/M phase at 13.5 uM after 18 hrs by flow cytometric analysis; format: functional, cell-based; in short: as §1
[15] = tested on: HeLa; assay: Inhibition of beta tubulin in human HeLa cells assessed asultiple abnormal mitotic spindle formation at 0.8 uM after 18 hrs by immunofluorescence analysis; format: cell-based
[16] = tested on: HeLa; assay: Induction of interphase microtubule bundling in human HeLa cells at 0.8 uM after 18 hrs by indirect immunofluorescence analysis; format: cell-based
[17] = tested on: HeLa; assay: Cell cycle arrest in human HeLa cells assessed as accumulation of cells at G2/M phase at 0.8 uM after 18 hrs by flow cytometric analysis; format: functional, cell-based
[18] = tested on: HeLa; assay: Induction of interphase microtubule bundling in human HeLa cells at 2.5 uM after 18 hrs by indirect immunofluorescence analysis; format: cell-based
[19] = Antitumor activity against mouse 16/C cells allografted in mouse B6C3F1 assessed as decrease in tumor mass at 90 mg/kg, iv administered on days 1,4,6, 8, 9, 10 and 11 relative to control; format: functional; in short: as §2
[20] = Antitumor activity against mouse 16/C cells allografted in mouse B6C3F1 assessed as delay in tumor growth at 90 mg/kg, iv administered on days 1,4,6, 8, 9, 10 and 11 relative to control; format: functional; in short: as §3
[21] = Toxicity in B6C3F1 mouse allografted with mouse 16/C cells assessed as lethality at 54 mg/kg, iv administered on days 1,4,6, 8, 9, 10 and 11 measured after 12 days relative to control; format: organism-based; set-up: dose 54 mg/kg, route intravenous; conditions: in vivo, read-out: Activity
In short: (§4)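 Female B6C3F1 mice, 5 per group, bore bilateral s.c. Mammary 16/C fragments. Taccalonolides in DMSO:Cremophor diluted with water were given i.v. on days 1, 4, 6 plus a later dose (A, N) or days 8, 9, 11 (E). Mice were weighed and observed daily, and lethality was recorded per group.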

[22] = tested on: HeLa; assay: Cell cycle arrest in human HeLa cells assessed as accumulation of cells at G2/M phase at 2.5 uM after 18 hrs by flow cytometric analysis; format: functional, cell-based; in short: as §1
[23] = Antitumor activity against mouse 16/C cells allografted in mouse B6C3F1 assessed as decrease in tumor mass at 54 mg/kg, iv administered on days 1,4,6, 8, 9, 10 and 11 relative to control; format: functional; in short: as §2
[24] = Antitumor activity against mouse 16/C cells allografted in mouse B6C3F1 assessed as gross log cell killing at 90 mg/kg, iv administered on days 1,4,6, 8, 9, 10 and 11 relative to control; format: functional
In short: (§5)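 Mammary 16/C tumor fragments implanted bilaterally s.c. in female B6C3F1 mice on day 0, 5 mice/group. Taccalonolides in 50% DMSO:50% Cremophor stock, diluted with sterile water, given i.v. in 0.2 ml on days 1, 4, 6, plus one dose 2–3 days later (A, N) or further doses days 8, 9, 11 (E). Tumor mass = length × width²/2, measured 2–3 times weekly. Gross log cell kill = (T-C)/3.32 × Td, with T-C the days to 1000 mg.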

[25] = tested on: HeLa; assay: Inhibition of beta tubulin in human HeLa cells assessed asultiple abnormal mitotic spindle formation at 2.5 uM after 18 hrs by immunofluorescence analysis; format: cell-based
[26] = tested on: Mus musculus; assay: Toxicity in B6C3F1 mouse allografted with mouse 16/C cells assessed as mean body weight loss at 90 mg/kg, iv administered on days 1,4,6, 8, 9, 10 and 11 (reference value: -2.2%); format: organism-based; set-up: dose 90 mg/kg, route intravenous; conditions: in vivo
[27] = Antitumor activity against mouse 16/C cells allografted in mouse B6C3F1 assessed as gross log cell killing at 54 mg/kg, iv administered on days 1,4,6, 8, 9, 10 and 11 relative to control; format: functional; in short: as §5
[28] = Antitumor activity against mouse 16/C cells allografted in mouse B6C3F1 assessed as delay in tumor growth at 54 mg/kg, iv administered on days 1,4,6, 8, 9, 10 and 11 relative to control; format: functional; in short: as §3
[29] = tested on: Mus musculus; assay: Toxicity in B6C3F1 mouse allografted with mouse 16/C cells assessed as mean body weight loss at 54 mg/kg, iv administered on days 1,4,6, 8, 9, 10 and 11 (reference value: -2.2%); format: organism-based; set-up: dose 54 mg/kg, route intravenous; conditions: in vivo
[30] = Toxicity in B6C3F1 mouse allografted with mouse 16/C cells assessed as lethality at 90 mg/kg, iv administered on days 1,4,6, 8, 9, 10 and 11 measured after 12 days relative to control; format: organism-based; set-up: dose 90 mg/kg, route intravenous; conditions: in vivo, read-out: Activity; in short: as §4
[31] = tested on: HeLa; assay: Cell cycle arrest in human HeLa cells assessed as accumulation of cells at G2/M phase at 111 uM after 18 hrs by flow cytometric analysis; format: functional, cell-based; in short: as §1
[32] = tested on: HeLa; assay: Induction of interphase microtubule bundling in human HeLa cells at 57 uM after 18 hrs by indirect immunofluorescence; format: cell-based
[33] = tested on: HeLa; assay: Inhibition of beta tubulin in human HeLa cells assessed asultiple abnormal mitotic spindle formation at 57 uM after 18 hrs by immunofluorescence analysis; format: cell-based
[34] = tested on: HeLa; assay: Cell cycle arrest in human HeLa cells assessed as accumulation of cells at G2/M phase at 3.5 uM after 18 hrs by flow cytometric analysis; format: functional, cell-based; in short: as §1
[35] = tested on: HeLa; assay: Induction of interphase microtubule bundling in human HeLa cells at 3.5 uM after 18 hrs by indirect immunofluorescence analysis; format: cell-based
[36] = tested on: HeLa; assay: Inhibition of beta tubulin in human HeLa cells assessed asultiple abnormal mitotic spindle formation at 3.5 uM after 18 hrs by immunofluorescence analysis; format: cell-based
[37] = tested on: HeLa; assay: Induction of interphase microtubule bundling in human HeLa cells at 0.6 uM after 18 hrs by indirect immunofluorescence; format: cell-based
[38] = tested on: HeLa; assay: Cell cycle arrest in human HeLa cells assessed as accumulation of cells at G2/M phase at 0.6 uM after 18 hrs by flow cytometric analysis; format: functional, cell-based; in short: as §1
[39] = tested on: HeLa; assay: Inhibition of beta tubulin in human HeLa cells assessed asultiple abnormal mitotic spindle formation at 0.6 uM after 18 hrs by immunofluorescence analysis; format: cell-based

CC(=O)O[C@H]1C(=O)[C@@]2(C)[C@H]([C@H](OC(=O)c3ccccc3)[C@]3(O)C[C@H](OC(=O)[C@H](O)[C@@H](NC(=O)c4ccccc4)c4ccccc4)C(C)=C1C3(C)C)[C@]1(OC(C)=O)CO[C@@H]1C[C@@H]2O [PACLITAXEL]
Activity [1]: Active | LCK [2]: 4.8 | inhibition [3]: Active | Activity [4]: Active | T/C [5]: 0% | Time [6]: 19 days | Activity [7]: -6.3%

CC(=O)O[C@@H]1[C@H]2[C@H]3[C@H]([C@H](OC(C)=O)[C@H](OC(C)=O)[C@]2(C)[C@@H]2[C@@H]1[C@]1(C)C(=C[C@H]2C)OC(=O)[C@@]1(C)O)[C@@]1(C)[C@@H](OC(C)=O)[C@H]2O[C@H]2C[C@]1(O)C(=O)[C@@H]3OC(C)=O [TACCALONOLIDE AA]
Activity [8]: Active | IC50 [9]: 32.3 nM | inhibition [10]: Active | Activity [11]: Active

CC(=O)O[C@H]1[C@H]2[C@H]([C@@H]3[C@@H](O)[C@@H]4[C@H]([C@H](C)C=C5OC(=O)[C@@](C)(O)[C@@]54C)[C@@]3(C)[C@H]1OC(C)=O)[C@@H](O)C(=O)[C@@]1(O)C[C@@H]3O[C@@H]3[C@H](OC(C)=O)[C@]21C [TACCALONOLIDE AB]
inhibition [12]: Active | IC50 [9]: 2770 nM | Activity [13]: Active | Activity [14]: Active

CC(=O)O[C@H]1[C@H]2[C@H]([C@@H]3[C@@H](O)[C@@H]4[C@H]([C@H](C)C=C5OC(=O)[C@@](C)(O)[C@@]54C)[C@@]3(C)[C@H]1OC(C)=O)[C@@H](O)C(=O)[C@H]1C[C@@H]3O[C@@H]3[C@H](OC(C)=O)[C@]21C [TACCALONOLIDE B]
inhibition [15]: Active | Activity [16]: Active | Activity [17]: Active | IC50 [9]: 190 nM

CC(=O)O[C@@H]1[C@H]2[C@@H]3[C@@H](O)C(=O)[C@H]4C[C@@H]5O[C@@H]5[C@H](OC(C)=O)[C@]4(C)[C@H]3C[C@H](OC(C)=O)[C@]2(C)[C@@H]2[C@@H]1[C@]1(C)C(=C[C@H]2C)OC(=O)[C@@]1(C)O [TACCALONOLIDE E]
Activity [18]: Active | T/C [19]: 17% | Time [20]: 5 days | mortality at 288 h [21]: 0% | Activity [22]: Active | T/C [23]: 81% | LCK [24]: 1.25 | inhibition [25]: Active | Activity [26]: -4.1% | LCK [27]: 0.25 | Time [28]: 1 days | IC50 [9]: 644 nM | Activity [29]: -2% | mortality at 288 h [30]: 0%

CC(=O)O[C@@H]1[C@H]2[C@@H]3[C@@H](OC(C)=O)C(=O)[C@@]4(O)C[C@@H]5O[C@@H]5[C@H](OC(C)=O)[C@]4(C)[C@H]3C[C@H](OC(C)=O)[C@]2(C)[C@@H]2[C@@H]1[C@]1(C)C(=C[C@H]2C)OC(=O)[C@@]1(C)O [TACCALONOLIDE R]
Activity [31]: Active | IC50 [9]: 13100 nM | Activity [32]: Active | inhibition [33]: Active

CC(=O)O[C@@H]1[C@H]2[C@@H]3[C@@H](OC(C)=O)C(=O)[C@@]4(O)C[C@@H]5O[C@@H]5[C@H](OC(=O)CC(C)C)[C@]4(C)[C@H]3C[C@H](OC(C)=O)[C@]2(C)[C@@H]2[C@@H]1[C@]1(C)C(=C[C@H]2C)OC(=O)[C@@]1(C)O [TACCALONOLIDE T]
Activity [34]: Active | Activity [35]: Active | inhibition [36]: Active | IC50 [9]: 335 nM

CC(=O)O[C@@H]1[C@H]2[C@H]3[C@H]([C@H](OC(C)=O)[C@H](OC(C)=O)[C@]2(C)[C@@H]2[C@@H]1[C@]1(C)C(=C[C@H]2C)OC(=O)[C@@]1(C)O)[C@@]1(C)[C@@H](OC(C)=O)[C@H]2O[C@H]2C[C@]1(O)C(=O)[C@@H]3O [TACCALONOLIDE Z]
Activity [37]: Active | Activity [38]: Active | inhibition [39]: Active | IC50 [9]: 120 nM
